Shown is part of a subset that was picked to be rich in hits.
KDM4C inh: KDM4C (human) demethylase inhibition; Q9H3R0; inhibition, % at 12.5 µM; hit rate 0.15% among 96,000; GST-KDM4C 2-372, H3K9me3 peptide, LANCE TR-FRET;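 active = mean replicate inhibition above about 25%, with at least 55% of replicates also reaching it, limit read from the data, passing the limit was not always enough; inconclusive = only one of those two conditions met; inactive = neither condition met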
Target sequence (Q9H3R0 2-372 limits assumed): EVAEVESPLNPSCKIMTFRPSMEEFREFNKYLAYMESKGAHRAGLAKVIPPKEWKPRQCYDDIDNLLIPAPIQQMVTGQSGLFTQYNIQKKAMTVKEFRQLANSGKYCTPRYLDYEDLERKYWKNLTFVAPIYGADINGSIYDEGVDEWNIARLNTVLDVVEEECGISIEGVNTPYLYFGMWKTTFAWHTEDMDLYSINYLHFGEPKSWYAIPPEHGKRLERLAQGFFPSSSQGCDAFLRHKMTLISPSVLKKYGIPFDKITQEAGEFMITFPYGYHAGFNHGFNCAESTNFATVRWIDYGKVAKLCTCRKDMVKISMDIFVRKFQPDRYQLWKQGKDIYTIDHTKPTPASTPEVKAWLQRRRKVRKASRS
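Material: GST-tagged GASC-1 (JMJD2C) catalytic fragment, aa 2-372. Input: enzyme final amount 10 nM. Medium: HEPES buffer, pH 7.5, plus ascorbate. Reagent: H3K9me3 peptide substrate, Fe(II), 2-oxoglutarate. Doses: single dose. Times: reaction 30 min RT, detection step 1 h RT. Measured by: LANCE TR-FRET. Evaluation: Fall in 671/618 emission ratio as inhibition.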
T cruzi growth-1: T. cruzi proliferation inhibition; T. cruzi beta-gal in NIH3T3, GalScreen luminescence, 90 h; inhibition, % at 8.34 µM; hit rate 5.9% among 77,000;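 active = mean inhibition above about 93%, with at least 55% of replicates each passing it, limit read from the data, passing the limit was not always enough; inconclusive = only one of those two conditions holds; inactive = neither condition holds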
IDH1 mut inh: blocks human IDH1 R132H reductase activity; diaphorase/resazurin fluorescence, 60 min; inhibition, % at 10 µM; hit rate 0.18% among 70,000; in the data active = inhibition above about 34%; inconclusive = no clear call, values can overlap the other calls; inactive = below about 11%;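 also: 0% = DMSO and 100% = no enzyme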
T cruzi growth-2: Trypanosoma cruzi proliferation inhibition. shares compounds with T cruzi growth-1. T. cruzi beta-gal in NIH3T3, GalScreen luminescence, 90 h. inhibition, % at 8.35 µM. hit rate 72% among 5,600. AID 651739;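 active = mean replicate inhibition above about 95% and at least 55% of replicates individually reaching it, limit read from the data; inconclusive = only one of the two criteria is met; inactive = neither criterion is met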
T cruzi growth-3: Trypanosoma cruzi proliferation inhibition; hit rate 21% among 5,600; shares compounds with T cruzi growth-1; AID 651740; inhibition, % at 2.09 µM; T. cruzi beta-gal in NIH3T3, GalScreen luminescence, 90 h;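 active = mean inhibition above about 95%, with at least 55% of replicates also reaching it, limit read from the data; inconclusive = meets just one of the two conditions; inactive = meets neither condition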;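 also: plate controls were neutral control median for no effect and positive control median for full effect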
3T3 cytotox: cytotoxicity in mouse NIH/3T3 fibroblasts; NIH/3T3 viability, CellTiter-Glo ATP luminescence, 90 h; hit rate 14% among 5,600; shares compounds with T cruzi growth-1; cytotoxicity (signal decrease), % at 8.35 µM;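 active = mean signal decrease across replicates above about 35% based on untreated-well scatter, with enough replicates individually passing, limit read from the data; inconclusive = no rule stated though some were filed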;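 also: 0% = median of neutral control wells and 100% = median of positive control wells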
NIH3T3 tox 2: kills mouse NIH/3T3 fibroblasts. inhibition, % at 24.9 µM. NIH/3T3 viability, CellTiter-Glo ATP luminescence, 90 h. shares compounds with T cruzi growth-1. hit rate 56% among 5,600;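 active = mean loss of cell viability signal at or above a set limit, and enough replicates individually reaching it; inconclusive = meets only the mean limit or only the replicate share; inactive = meets neither condition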;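 also: 0% = median of neutral control wells and 100% = median of positive control wells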
Active calls of the source: *; ? = inconclusive; nt = not tested or not shown.

SMILES	KDM4C inh	T cruzi growth-1	IDH1 mut inh	T cruzi growth-2	T cruzi growth-3	3T3 cytotox	NIH3T3 tox 2
COc1cccc(NC(=O)N(C)C[C@H]2Oc3ncc(C#Cc4ccccc4)cc3C(=O)N([C@H](C)CO)C[C@H]2C)c1	nt	96	nt	nt	nt	nt	nt
CC(C)CC#Cc1ccc2c(c1)O[C@@H](CN(C)C(=O)c1ccccc1)[C@H](C)CN([C@@H](C)CO)S2(=O)=O	-2	116*	0	110*	57	39*	108*
CN(C)CC(=O)N1[C@H](CO)[C@@H](c2ccc(C#CC3CCCC3)cc2)[C@@H]1C#N	3	9	nt	nt	nt	nt	nt
C[C@H](CO)N1C[C@H](C)[C@@H](CN(C)CC2CC2)Oc2c(NC(=O)c3ccncc3)cccc2C1=O	nt	102*	-1	78	23	-9	?
CC(C)NC(=O)N1[C@H](CO)[C@@H](c2ccc(C#CC3CC3)cc2)[C@@H]1C#N	0	?	nt	107*	77	-5	9
COCC#Cc1ccc2c(c1)O[C@H](CN(C)S(=O)(=O)c1cccc(OC)c1)[C@@H](C)CN([C@@H](C)CO)S2(=O)=O	0	58	0	nt	nt	nt	nt
C[C@@H]1CN([C@@H](C)CO)S(=O)(=O)c2ccc(-c3ccccc3)cc2O[C@@H]1CN(C)Cc1ccncc1	2	31	nt	nt	nt	nt	nt
COc1cccc(-c2ccc3c(c2)O[C@H](CN(C)Cc2cccnc2)[C@H](C)CN([C@@H](C)CO)S3(=O)=O)c1	-1	100*	4	97*	101*	63*	66*
C[C@H]1CCCCO[C@@H](CN(C)S(=O)(=O)c2ccccc2)[C@@H](C)CN([C@@H](C)CO)C(=O)c2cc(NS(=O)(=O)c3ccc(F)cc3)ccc2O1	-1	101*	1	107*	64	-5	12
O=C(CCCCCC(=O)Nc1ccccc1O)N/N=C/c1ccc(O)cc1O	nt	nt	0	nt	nt	nt	nt
C[C@H]1CN([C@@H](C)CO)C(=O)c2cc(NC(=O)Cc3ccccc3)ccc2O[C@H]1CN(C)Cc1ccc(C(=O)Nc2ccccc2N)cc1	-1	?	4	78	36	7	?
C[C@@H]1CN([C@H](C)CO)C(=O)c2cc(NC(=O)Nc3ccccc3)ccc2O[C@@H](C)CCCCO[C@@H]1CN(C)S(=O)(=O)c1ccccc1	-1	7	0	nt	nt	nt	nt
C[C@@H]1CN([C@@H](C)CO)C(=O)CCCn2cc(nn2)CO[C@H]1CN(C)Cc1ccc(Cl)c(Cl)c1	1	135*	-3	77	74	-30	0
CCc1c(C)sc(NC(=S)Nc2cnccn2)c1C(=O)OC	nt	nt	0	nt	nt	nt	nt
C[C@H](CO)N1C[C@H](C)[C@H](CN(C)S(=O)(=O)c2ccc(Cl)cc2)OCc2cnnn2CCCC1=O	-1	?	-1	-13	-14	-6	15
CSc1ccccc1NC(=O)CN(C)S(=O)(=O)c1c(C)cc(C)cc1C	nt	nt	-1	nt	nt	nt	nt
CCCn1c2ccccc2c2nnc(Sc3ccc4nsnc4c3[N+](=O)[O-])nc21	nt	nt	1	nt	nt	nt	nt
C[C@@H]1CN([C@H](C)CO)S(=O)(=O)c2ccc(C#Cc3ccc(F)cc3)cc2O[C@H]1CN(C)C(=O)NC1CCCC1	-5	86	8	nt	nt	nt	nt
Cc1cccc(CN(C)C[C@@H]2Oc3ncc(-c4cc5ccccc5o4)cc3C(=O)N([C@H](C)CO)C[C@@H]2C)c1	0	99*	-4	106*	77	44*	104*
COc1ccc(C#Cc2ccc([C@H]3[C@@H](CO)N4CCCCN(Cc5ccccc5F)C[C@H]34)cc2)cc1	-1	-9	nt	nt	nt	nt	nt
C[C@@H]1CN([C@H](C)CO)C(=O)c2cc(C3=CCCCC3)cnc2O[C@H]1CN(C)Cc1ccccc1	1	-43	1	nt	nt	nt	nt
C[C@H](CO)N1C[C@H](C)[C@@H](CN(C)Cc2ccccc2)OCCCC[C@H](C)Oc2ccc(NC(=O)NC3CCCCC3)cc2C1=O	-1	?	nt	?	54	15	48*
CCCCn1c2ccccc2c2nnc(SCC(=O)c3ccc(Cl)cc3)nc21	nt	nt	2	nt	nt	nt	nt
C[C@@H]1CCCCO[C@@H](CN(C)C(=O)Nc2ccc(F)cc2)[C@@H](C)CN([C@@H](C)CO)C(=O)c2cc(NC(=O)Nc3ccc(C(F)(F)F)cc3)ccc2O1	0	nt	1	nt	nt	nt	nt
COc1ccc(C(=O)CSc2nnc(-c3ccc(OC)c(OC)c3)n2-c2ccc(C)cc2)cc1	nt	nt	1	nt	nt	nt	nt
C[C@@H]1CCCCO[C@@H](CN(C)C(=O)Nc2cccc3ccccc23)[C@@H](C)CN([C@@H](C)CO)C(=O)c2cc(NS(=O)(=O)c3ccc(Cl)cc3)ccc2O1	0	99*	nt	103*	93	-3	4
